Holding throughout (type): cell-based
The target in assay [1] is T1, Short transient receptor potential channel 1 & 3/Stromal interaction molecule 1/Calcium release-activated calcium channel protein 1 (Homo sapiens) (UniProt Q96D31+Q13507+Q13586+P48995). Description: Modulation of TRPC1/TRPC3/STIM1/Orai1 in HEK cells assessed as induction of store-operated calcium entry by measuring residual activity at 10 uM in presence of shTRPC1 preincubated for 30 mins followed by tBhQ-mediated Ca2+ depletion and Ca2+ re-addition to extracellular solution measured for 600 secs by Fluo-4 AM-based fluorometric assay relative to control.
T1 sequence (P48995 whole entry partner): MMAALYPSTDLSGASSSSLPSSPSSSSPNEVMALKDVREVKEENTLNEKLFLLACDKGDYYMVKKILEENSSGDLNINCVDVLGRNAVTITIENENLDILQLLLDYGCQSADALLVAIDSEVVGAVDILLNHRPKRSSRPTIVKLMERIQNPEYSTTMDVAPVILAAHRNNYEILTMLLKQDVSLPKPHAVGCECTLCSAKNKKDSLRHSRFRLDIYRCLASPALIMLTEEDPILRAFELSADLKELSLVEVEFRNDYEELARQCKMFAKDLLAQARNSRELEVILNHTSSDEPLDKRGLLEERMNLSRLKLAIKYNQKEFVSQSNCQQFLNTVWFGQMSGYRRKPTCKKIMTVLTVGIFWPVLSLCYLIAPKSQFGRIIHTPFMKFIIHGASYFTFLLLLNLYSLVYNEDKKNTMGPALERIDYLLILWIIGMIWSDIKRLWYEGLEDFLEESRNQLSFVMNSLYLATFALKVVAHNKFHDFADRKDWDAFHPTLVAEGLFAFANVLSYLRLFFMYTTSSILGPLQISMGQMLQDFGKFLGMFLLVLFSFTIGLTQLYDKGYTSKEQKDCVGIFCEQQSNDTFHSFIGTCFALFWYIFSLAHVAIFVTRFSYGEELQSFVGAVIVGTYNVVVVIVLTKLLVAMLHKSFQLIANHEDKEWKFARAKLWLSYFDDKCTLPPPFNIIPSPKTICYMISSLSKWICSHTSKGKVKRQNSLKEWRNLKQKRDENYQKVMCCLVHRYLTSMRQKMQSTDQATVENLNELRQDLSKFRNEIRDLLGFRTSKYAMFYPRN
T1 sequence (Q13507 whole entry partner): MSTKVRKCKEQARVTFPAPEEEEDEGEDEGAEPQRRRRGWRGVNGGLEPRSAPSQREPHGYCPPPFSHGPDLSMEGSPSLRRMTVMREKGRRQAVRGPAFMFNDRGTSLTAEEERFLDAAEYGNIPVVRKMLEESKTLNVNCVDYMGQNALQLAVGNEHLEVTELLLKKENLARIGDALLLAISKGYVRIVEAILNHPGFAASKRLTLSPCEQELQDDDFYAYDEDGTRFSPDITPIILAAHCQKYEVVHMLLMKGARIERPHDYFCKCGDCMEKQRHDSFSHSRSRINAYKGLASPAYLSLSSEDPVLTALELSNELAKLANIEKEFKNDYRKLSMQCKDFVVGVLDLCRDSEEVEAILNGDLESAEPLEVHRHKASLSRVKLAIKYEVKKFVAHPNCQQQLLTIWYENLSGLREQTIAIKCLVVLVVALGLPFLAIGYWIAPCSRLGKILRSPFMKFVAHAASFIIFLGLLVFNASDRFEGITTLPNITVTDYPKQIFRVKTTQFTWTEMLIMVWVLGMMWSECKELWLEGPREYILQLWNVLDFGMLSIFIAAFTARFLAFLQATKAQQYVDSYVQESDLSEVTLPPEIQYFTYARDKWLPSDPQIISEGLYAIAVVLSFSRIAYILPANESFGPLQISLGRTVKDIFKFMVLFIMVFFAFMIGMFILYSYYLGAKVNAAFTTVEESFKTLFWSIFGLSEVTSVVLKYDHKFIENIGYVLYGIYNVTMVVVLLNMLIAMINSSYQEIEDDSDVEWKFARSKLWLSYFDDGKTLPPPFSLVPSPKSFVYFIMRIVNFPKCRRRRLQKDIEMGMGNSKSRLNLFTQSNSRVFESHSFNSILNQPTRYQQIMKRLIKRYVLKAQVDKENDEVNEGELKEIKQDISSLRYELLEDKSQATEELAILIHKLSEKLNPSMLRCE
T1 sequence (Q13586 23-685 partner limits assumed): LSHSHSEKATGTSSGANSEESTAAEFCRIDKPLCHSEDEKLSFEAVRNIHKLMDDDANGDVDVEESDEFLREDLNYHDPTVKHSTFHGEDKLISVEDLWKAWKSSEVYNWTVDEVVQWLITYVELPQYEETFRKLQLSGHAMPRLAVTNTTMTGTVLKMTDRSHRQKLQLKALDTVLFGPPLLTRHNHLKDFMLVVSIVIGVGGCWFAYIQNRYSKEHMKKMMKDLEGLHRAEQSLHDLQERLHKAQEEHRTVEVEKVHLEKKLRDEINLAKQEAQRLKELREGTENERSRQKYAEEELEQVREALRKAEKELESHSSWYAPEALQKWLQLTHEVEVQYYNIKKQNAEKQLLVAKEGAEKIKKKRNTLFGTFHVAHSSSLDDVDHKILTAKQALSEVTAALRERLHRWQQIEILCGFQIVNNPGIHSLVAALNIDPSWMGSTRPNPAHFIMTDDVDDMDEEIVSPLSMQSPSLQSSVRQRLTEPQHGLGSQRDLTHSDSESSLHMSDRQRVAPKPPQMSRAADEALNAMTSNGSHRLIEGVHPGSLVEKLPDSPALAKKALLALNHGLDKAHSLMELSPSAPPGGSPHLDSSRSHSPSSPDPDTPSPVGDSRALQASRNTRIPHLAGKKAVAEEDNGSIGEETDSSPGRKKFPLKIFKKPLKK
T1 sequence (Q96D31 whole entry): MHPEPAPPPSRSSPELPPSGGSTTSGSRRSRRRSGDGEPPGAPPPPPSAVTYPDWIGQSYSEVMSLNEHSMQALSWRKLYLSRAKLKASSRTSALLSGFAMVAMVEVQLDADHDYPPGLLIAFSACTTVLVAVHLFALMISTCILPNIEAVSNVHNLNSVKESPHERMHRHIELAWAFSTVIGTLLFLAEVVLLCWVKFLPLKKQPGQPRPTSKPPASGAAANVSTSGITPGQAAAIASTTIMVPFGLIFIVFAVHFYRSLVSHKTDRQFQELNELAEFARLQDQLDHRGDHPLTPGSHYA

Assay [2] concerns the target Transient receptor potential cation channel subfamily M member 8 (Homo sapiens) (UniProt Q7Z2W7). The assay is described as follows: Antagonist activity at TRPM8 (unknown origin) expressed in HEK cells assessed as inhibition of menthol -mediated calcium increase at 10 uM by fura-2-based assay. The essentials: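 TRPM8-overexpressing Hek cells; calcium rise evoked by menthol (100 μM), test compounds at 10 μM; peak amplitude read out; mean ± SEM of 600 cells from 30 plates on four separate experimental days.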

For assay [3], the target named is T1, Short transient receptor potential channel 1 & 3/Stromal interaction molecule 1/Calcium release-activated calcium channel protein 1 (Homo sapiens). The assay is described as follows: Modulation of TRPC1/TRPC3/STIM1/Orai1 in HEK cells assessed as induction of store-operated calcium entry by measuring increase in peak amplitude at 0.3 to 10 uM preincubated for 30 mins followed by tBhQ-mediated Ca2+ depletion and Ca2+ re-addition to extracellular solution measured for 600 secs by Fluo-4 AM-based fluorometric assay relative to control.

The target in assay [4] is T2, Stromal interaction molecule 1 & 2/Calcium release-activated calcium channel protein 1 (Mus musculus) (UniProt Q8BWG9+P70302+P83093). The assay is described as follows: Modulation of STIM1/STIM2/Orai1 in mouse BV2 cells assessed as induction of store-operated calcium entry by measuring increase in slope at 0.3 to 10 uM preincubated for 30 mins followed by tBhQ-mediated Ca2+ depletion and Ca2+ re-addition to extracellular solution measured for 600 secs by Fluo-4 AM-based fluorometric assay relative to control.

The next assay deals with Jurkat. The assay is described as follows: Induction of store-operated calcium entry in human Jurkat cells assessed as induction of store-operated calcium entry by measuring increase in peak amplitude at 0.3 to 10 uM preincubated for 30 mins followed by tBhQ-mediated Ca2+ depletion and Ca2+ re-addition to extracellular solution measured for 600 secs by Fluo-4 AM-based fluorometric assay relative to control.

The target in assay [5] is T2, Stromal interaction molecule 1 & 2/Calcium release-activated calcium channel protein 1 (Mus musculus). The assay is described as follows: Modulation of STIM1/STIM2/Orai1 in mouse BV2 cells assessed as induction of store-operated calcium entry at 10 uM preincubated for 30 mins followed by tBhQ-mediated Ca2+ depletion and Ca2+ re-addition to extracellular solution measured for 800 secs by Fluo-4 AM-based fluorometric assay relative to control. In outline:
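Microplate Fluo-4 assay in mouse microglial BV-2 cells. Stores emptied with tBhQ (50 μM) in presence of compound (10 μM); extracellular Ca2+ re-added after 600 s and intracellular Ca2+ read fluorimetrically; SOCE expressed versus control.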

Structures are written as SMILES. Activity calls are given as the source filed them. No cut-off for these calls is given here.

Chain of Transient receptor potential cation channel subfamily M member 8 (Homo sapiens) (Q7Z2W7 whole entry, looked up): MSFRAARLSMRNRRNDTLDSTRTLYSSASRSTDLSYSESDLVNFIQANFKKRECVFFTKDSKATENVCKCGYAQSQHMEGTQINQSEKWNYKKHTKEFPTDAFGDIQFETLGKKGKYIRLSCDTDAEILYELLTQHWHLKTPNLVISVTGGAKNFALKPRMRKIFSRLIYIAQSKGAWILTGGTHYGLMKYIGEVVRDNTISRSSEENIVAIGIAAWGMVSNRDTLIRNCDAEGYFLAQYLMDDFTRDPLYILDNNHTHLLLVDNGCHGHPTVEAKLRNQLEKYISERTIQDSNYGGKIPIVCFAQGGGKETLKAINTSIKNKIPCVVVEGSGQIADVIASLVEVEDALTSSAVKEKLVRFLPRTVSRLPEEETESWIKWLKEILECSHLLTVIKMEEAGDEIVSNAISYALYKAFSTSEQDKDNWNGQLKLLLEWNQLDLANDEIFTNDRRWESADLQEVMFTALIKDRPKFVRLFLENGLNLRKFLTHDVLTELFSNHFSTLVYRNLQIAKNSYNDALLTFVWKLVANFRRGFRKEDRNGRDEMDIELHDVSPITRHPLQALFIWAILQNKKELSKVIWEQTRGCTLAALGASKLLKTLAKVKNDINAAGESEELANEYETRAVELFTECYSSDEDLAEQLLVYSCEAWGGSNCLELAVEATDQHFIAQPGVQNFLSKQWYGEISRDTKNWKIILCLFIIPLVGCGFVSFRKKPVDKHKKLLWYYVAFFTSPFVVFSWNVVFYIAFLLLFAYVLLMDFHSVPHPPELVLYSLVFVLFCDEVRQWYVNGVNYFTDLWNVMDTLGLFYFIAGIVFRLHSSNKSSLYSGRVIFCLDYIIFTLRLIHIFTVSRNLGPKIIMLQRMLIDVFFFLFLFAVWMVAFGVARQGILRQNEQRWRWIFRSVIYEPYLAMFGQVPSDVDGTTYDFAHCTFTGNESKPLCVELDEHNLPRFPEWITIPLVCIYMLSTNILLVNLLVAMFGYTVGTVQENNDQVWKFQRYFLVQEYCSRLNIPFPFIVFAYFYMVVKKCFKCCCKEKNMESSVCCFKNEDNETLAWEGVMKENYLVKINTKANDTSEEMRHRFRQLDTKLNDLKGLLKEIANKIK

As to `O=C(O)c1ccc(-c2cn(-c3ccc(-n4nc(C(F)(F)F)cc4C(F)(F)F)cc3)nn2)cc1`, the result (in assay [1]; in assay [3]; in assay [4]; with Jurkat; in assay [5]) was Active. Also, the inhibition entry in assay [2] was “inactive”.
